Test results from ChEMBL document CHEMBL1155942, “Synthesis and evaluation in vitro and in vivo of a 11C-labeled cyclooxygenase-2 (COX-2) inhibitor” (Bioorg Med Chem, 2008).

Columns and labels:
[1] = Biodistribution in Wistar rat white adipose tissue at ~20 MBq, iv after 5 mins; type: ADME, organism-based; settings: in vivo
Procedure, shortened: (§1)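 Male Wistar rats, housed under standard conditions. Each received about 20 MBq of radiotracer iv in 0.5 mL saline with 10% ethanol. Animals were killed at 5 or 60 min post injection, and organs were excised and weighed. Activity was gamma-counted, decay-corrected and calibrated against injected-tracer aliquots, then expressed as %ID/g. Mean ± SD, four animals per time point.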

Pancreas [2] = test: Biodistribution in Wistar rat pancreas at ~20 MBq, iv after 60 mins; type: ADME, organism-based; settings: in vivo, 1 h; procedure, shortened: as §1
Spleen [3] = test: Biodistribution in Wistar rat spleen at ~20 MBq, iv after 60 mins; type: ADME, organism-based; settings: in vivo, 1 h; procedure, shortened: as §1
Harderian gland [4] = test: Biodistribution in Wistar rat harderian gland at ~20 MBq, iv after 60 mins; type: ADME, organism-based; settings: in vivo, 1 h; procedure, shortened: as §1
Testes [5] = test: Biodistribution in Wistar rat testes at ~20 MBq, iv after 60 mins; type: ADME, organism-based, Testis; settings: in vivo, 1 h; procedure, shortened: as §1
Femur [6] = test: Biodistribution in Wistar rat femur at ~20 MBq, iv after 60 mins; type: ADME, organism-based; settings: in vivo, 1 h; procedure, shortened: as §1
[7] = Biodistribution in Wistar rat brown adipose tissue at ~20 MBq, iv after 5 mins; type: ADME, organism-based; settings: in vivo; procedure, shortened: as §1
[8] = Metabolic stability in human HT29 cells bearing mouse plasma at 20 MBq, iv after 30 mins; type: ADME, organism-based, HT-29; settings: read-out: Stability
Procedure, shortened: (§2)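 After iv radiotracer, arterial blood was drawn through a femoral artery catheter. Plasma was separated by centrifugation (3 min, 11,000g). Proteins were precipitated with ice-cold methanol (1.5 parts per part plasma) and centrifuged again. Supernatants were analysed by HPLC for the fraction of intact radiotracer over time.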

[9] = Metabolic stability in human HT29 cells bearing mouse plasma at 20 MBq, iv after 10 mins; type: ADME, organism-based, HT-29; settings: read-out: Stability; procedure, shortened: as §2
[10] = Biodistribution in Wistar rat white adipose tissue at ~20 MBq, iv after 60 mins; type: ADME, organism-based; settings: in vivo, 1 h; procedure, shortened: as §1
[11] = Metabolic stability in Wistar rat plasma at 30 MBq, iv after 30 mins; type: ADME, organism-based; settings: read-out: Stability; procedure, shortened: as §2
[12] = Metabolic stability in human HT29 cells bearing mouse plasma at 20 MBq, iv after 5 mins; type: ADME, organism-based, HT-29; settings: read-out: Stability; procedure, shortened: as §2
[13] = Biodistribution in Wistar rat brown adipose tissue at ~20 MBq, iv after 60 mins; type: ADME, organism-based; settings: in vivo, 1 h; procedure, shortened: as §1
Adrenal [14] = test: Biodistribution in Wistar rat adrenal at ~20 MBq, iv after 5 mins; type: ADME, organism-based, Adrenal tissue; settings: in vivo; procedure, shortened: as §1
[15] = Metabolic stability in Wistar rat plasma at 30 MBq, iv after 60 mins; type: ADME, organism-based; settings: read-out: Stability; procedure, shortened: as §2
Thymus [16] = test: Biodistribution in Wistar rat thymus at ~20 MBq, iv after 60 mins; type: ADME, organism-based; settings: in vivo, 1 h; procedure, shortened: as §1
[17] = Metabolic stability in Wistar rat plasma at 30 MBq, iv after 1 min; type: ADME, organism-based; settings: read-out: Stability; procedure, shortened: as §2
Liver [18] = test: Biodistribution in Wistar rat liver at ~20 MBq, iv after 60 mins; type: ADME, organism-based; settings: in vivo, 1 h; procedure, shortened: as §1
Lung [19] = test: Biodistribution in Wistar rat lung at ~20 MBq, iv after 60 mins; type: ADME, organism-based; settings: in vivo, 1 h; procedure, shortened: as §1
[20] = Metabolic stability in human HT29 cells bearing mouse plasma at 20 MBq, iv after 1 min; type: ADME, organism-based, HT-29; settings: read-out: Stability; procedure, shortened: as §2
Blood [21] = test: Biodistribution in Wistar rat blood at ~20 MBq, iv after 5 mins; type: ADME, organism-based; settings: in vivo; procedure, shortened: as §1
Kidney [22] = test: Biodistribution in Wistar rat kidney at ~20 MBq, iv after 5 mins; type: ADME, organism-based; settings: in vivo; procedure, shortened: as §1
[23] = Metabolic stability in Wistar rat plasma at 30 MBq, iv after 10 mins; type: ADME, organism-based; settings: read-out: Stability; procedure, shortened: as §2
Kidney [24] = test: Biodistribution in Wistar rat kidney at ~20 MBq, iv after 60 mins; type: ADME, organism-based; settings: in vivo, 1 h; procedure, shortened: as §1
Muscle tissue [25] = test: Biodistribution in Wistar rat muscle at ~20 MBq, iv after 60 mins; type: ADME, organism-based; settings: in vivo, 1 h; procedure, shortened: as §1
Muscle tissue [26] = test: Biodistribution in Wistar rat muscle at ~20 MBq, iv after 5 mins; type: ADME, organism-based; settings: in vivo; procedure, shortened: as §1
Harderian gland [27] = test: Biodistribution in Wistar rat harderian gland at ~20 MBq, iv after 5 mins; type: ADME, organism-based; settings: in vivo; procedure, shortened: as §1
[28] = Metabolic stability in Wistar rat plasma at 30 MBq, iv after 5 mins; type: ADME, organism-based; settings: read-out: Stability; procedure, shortened: as §2
Blood [29] = test: Biodistribution in Wistar rat blood at ~20 MBq, iv after 60 mins; type: ADME, organism-based; settings: in vivo, 1 h; procedure, shortened: as §1
Liver [30] = test: Biodistribution in Wistar rat liver at ~20 MBq, iv after 5 mins; type: ADME, organism-based; settings: in vivo; procedure, shortened: as §1
[31] = Metabolic stability in Wistar rat plasma at 30 MBq, iv after 20 mins; type: ADME, organism-based; settings: read-out: Stability; procedure, shortened: as §2
Heart [32] = test: Biodistribution in Wistar rat heart at ~20 MBq, iv after 60 mins; type: ADME, organism-based; settings: in vivo, 1 h; procedure, shortened: as §1
Thymus [33] = test: Biodistribution in Wistar rat thymus at ~20 MBq, iv after 5 mins; type: ADME, organism-based; settings: in vivo; procedure, shortened: as §1
[34] = Metabolic stability in human HT29 cells bearing mouse plasma at 20 MBq, iv after 60 mins; type: ADME, organism-based, HT-29; settings: read-out: Stability; procedure, shortened: as §2
[35] = Metabolic stability in human HT29 cells bearing mouse plasma at 20 MBq, iv after 20 mins; type: ADME, organism-based, HT-29; settings: read-out: Stability; procedure, shortened: as §2
Femur [36] = test: Biodistribution in Wistar rat femur at ~20 MBq, iv after 5 mins; type: ADME, organism-based; settings: in vivo; procedure, shortened: as §1
Testes [37] = test: Biodistribution in Wistar rat testes at ~20 MBq, iv after 5 mins; type: ADME, organism-based, Testis; settings: in vivo; procedure, shortened: as §1
Spleen [38] = test: Biodistribution in Wistar rat spleen at ~20 MBq, iv after 5 mins; type: ADME, organism-based; settings: in vivo; procedure, shortened: as §1
Heart [39] = test: Biodistribution in Wistar rat heart at ~20 MBq, iv after 5 mins; type: ADME, organism-based; settings: in vivo; procedure, shortened: as §1
Adrenal [40] = test: Biodistribution in Wistar rat adrenal at ~20 MBq, iv after 60 mins; type: ADME, organism-based, Adrenal tissue; settings: in vivo, 1 h; procedure, shortened: as §1
Pancreas [41] = test: Biodistribution in Wistar rat pancreas at ~20 MBq, iv after 5 mins; type: ADME, organism-based; settings: in vivo; procedure, shortened: as §1
Brain [42] = test: Biodistribution in Wistar rat brain at ~20 MBq, iv after 5 mins; type: ADME, organism-based; settings: in vivo; procedure, shortened: as §1
Lung [43] = test: Biodistribution in Wistar rat lung at ~20 MBq, iv after 5 mins; type: ADME, organism-based; settings: in vivo; procedure, shortened: as §1
Brain [44] = test: Biodistribution in Wistar rat brain at ~20 MBq, iv after 60 mins; type: ADME, organism-based; settings: in vivo, 1 h; procedure, shortened: as §1

Drug uptake [1]: 0.53 % ID/g
Drug uptake (Pancreas [2]): 0.52 % ID/g
Drug uptake (Spleen [3]): 0.21 % ID/g
Drug uptake (Harderian gland [4]): 0.42 % ID/g
Drug uptake (Testes [5]): 0.09 % ID/g
Drug uptake (Femur [6]): 0.19 % ID/g
Drug uptake [7]: 1.89 % ID/g
remaining at 0.5 h [8]: 5%
remaining at 10 min [9]: 17%
Drug uptake [10]: 0.52 % ID/g
remaining at 0.5 h [11]: 22%
remaining at 5 min [12]: 40%
Drug uptake [13]: 0.67 % ID/g
Drug uptake (Adrenal [14]): 1.33 % ID/g
remaining at 1 h [15]: 18%
Drug uptake (Thymus [16]): 0.2 % ID/g
remaining at 1 min [17]: 97%
Drug uptake (Liver [18]): 0.76 % ID/g
Drug uptake (Lung [19]): 0.19 % ID/g
remaining at 1 min [20]: 95%
Drug uptake (Blood [21]): 0.23 % ID/g
Drug uptake (Kidney [22]): 0.62 % ID/g
remaining at 10 min [23]: 35%
Drug uptake (Kidney [24]): 0.26 % ID/g
Drug uptake (Muscle tissue [25]): 0.11 % ID/g
Drug uptake (Muscle tissue [26]): 0.32 % ID/g
Drug uptake (Harderian gland [27]): 1.06 % ID/g
remaining at 5 min [28]: 57%
Drug uptake (Blood [29]): 0.18 % ID/g
Drug uptake (Liver [30]): 1.35 % ID/g
remaining at 20 min [31]: 26%
Drug uptake (Heart [32]): 0.16 % ID/g
Drug uptake (Thymus [33]): 0.64 % ID/g
remaining at 1 h [34]: 2%
remaining at 20 min [35]: 8%
Drug uptake (Femur [36]): 0.34 % ID/g
Drug uptake (Testes [37]): 0.2 % ID/g
Drug uptake (Spleen [38]): 0.32 % ID/g
Drug uptake (Heart [39]): 0.5 % ID/g
Drug uptake (Adrenal [40]): 0.57 % ID/g
Drug uptake (Pancreas [41]): 0.78 % ID/g
Drug uptake (Brain [42]): 0.59 % ID/g
Drug uptake (Lung [43]): 0.59 % ID/g
Drug uptake (Brain [44]): 0.11 % ID/g
Structure (SMILES): CS(=O)(=O)c1ccc(C2=C(c3ccc(O[11CH3])cc3)CCC2)cc1
